Results taken from ChEMBL document CHEMBL1629675, “Novel inhibitor of Plasmodium histone deacetylase that cures P. berghei-infected mice” (Antimicrob Agents Chemother, 2009).

How the values were obtained:
Plasmodium falciparum [1] = experiment: Antimalarial activity against Plasmodium falciparum HB3 assessed as parasite growth inhibition after 48 hrs by standard growth inhibition assay; type: functional, organism-based
Plasmodium falciparum [2] = experiment: Antimalarial activity against sPlasmodium falciparum VS/1 assessed as parasite growth inhibition after 48 hrs by standard growth inhibition assay; type: functional
Plasmodium falciparum [3] = experiment: Antimalarial activity against Plasmodium falciparum 7G8 assessed as parasite growth inhibition after 48 hrs by standard growth inhibition assay; type: functional, organism-based
Histone deacetylase = experiment: Inhibition of human HDAC in HeLa cells by fluorescent activity assay; type: cell-based
Plasmodium falciparum [4] = experiment: Inhibition of HDAC in Plasmodium falciparum 3D7 by fluorescent activity assay; type: organism-based
Plasmodium falciparum [5] = experiment: Antimalarial activity against chloroquine-sensitive Plasmodium falciparum 3D7 assessed as parasite growth inhibition after 48 hrs by standard growth inhibition assay; type: functional, organism-based
Plasmodium falciparum [6] = experiment: Antimalarial activity against Plasmodium falciparum Dd2 assessed as parasite growth inhibition after 48 hrs by standard growth inhibition assay; type: functional, organism-based
Plasmodium falciparum [7] = experiment: Antimalarial activity against chloroquine-resistant Plasmodium falciparum FCB1 assessed as parasite growth inhibition after 48 hrs by standard growth inhibition assay; type: functional, organism-based, FcB1/Columbia
Outline: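 Ring-stage cultures of P. falciparum (3D7, FCB1) in RBCs, 2% hematocrit, at 1% parasitemia, incubated 48 h at 37°C in 90% N2/5% O2/5% CO2 with compound; 0.1% Me2SO control, uninfected-RBC background. Parasitemia counted by FACS on 100,000 Sybr green-stained cells; accepted only if controls grew ≥3-fold. Growth inhibition from background-corrected ratio to control. Triplicate, repeated at least twice.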

Plasmodium falciparum [8] = experiment: Antimalarial activity against Plasmodium falciparum FCR3 assessed as parasite growth inhibition after 48 hrs by standard growth inhibition assay; type: functional, FCR-3/Gambia
[9] = Plasmodium falciparum, HB3, 48 h
[10] = Plasmodium falciparum, VS/1, 48 h
[11] = Plasmodium falciparum, 7G8, 48 h
[12] = Plasmodium falciparum, 3D7, 48 h
[13] = Plasmodium falciparum, Dd2, 48 h
[14] = Plasmodium falciparum, FcB1/Columbia, 48 h
[15] = Plasmodium falciparum, FCR-3/Gambia, 48 h

Compound	IC50 (Plasmodium falciparum [1]; [9])	IC50 (Plasmodium falciparum [2]; [10])	IC50 (Plasmodium falciparum [3]; [11])	IC50 (Histone deacetylase)	IC50 (Plasmodium falciparum [4]; Plasmodium falciparum, 3D7)	IC50 (Plasmodium falciparum [5]; [12])	IC50 (Plasmodium falciparum [6]; [13])	IC50 (Plasmodium falciparum [7]; [14])	IC50 (Plasmodium falciparum [8]; [15])	IC50 (Plasmodium falciparum [1])	IC50 (Plasmodium falciparum [2])	IC50 (Plasmodium falciparum [3])	IC50 (Plasmodium falciparum [8])	IC50 (Plasmodium falciparum [4])	IC50 (Plasmodium falciparum [5])	IC50 (Plasmodium falciparum [6])	IC50 (Plasmodium falciparum [7])
O=C(CCCCCCC(=O)Nc1nc(-c2ccccc2)cs1)NO	7 nM	6 nM	8 nM	6.6 nM	30 nM	15 nM	6 nM	6 nM	–	–	–	–	–	–	–	–	–
N[C@@H](Cc1ccccc1)C(=O)Nc1ccccc1-c1ccc(NC(=O)CCCCCCC(=O)NO)cc1	180 nM	175 nM	160 nM	–	449 nM	220 nM	170 nM	95 nM	150 nM	–	–	–	–	–	–	–	–
Cl.Nc1cccc(-c2csc(NC(=O)CCCCCCC(=O)NO)n2)c1	–	–	–	7.6 nM	–	–	–	–	–	20 nM	23 nM	10 nM	22 nM	50 nM	30 nM	12 nM	15 nM
O=C(CCCCCCC(=O)NC12CC3CC(CC(C3)C1)C2)NO	9550 nM	8120 nM	10000 nM	420 nM	658 nM	11000 nM	–	6550 nM	9580 nM	–	–	–	–	–	–	–	–
